High-throughput results deposited in PubChem BioAssay by Johns Hopkins Ion Channel Center.
A selection: hits, their analogues and other compounds. The true share with any hit is near 2.9%.
TRPC6 act: mouse TRPC6 channel activators, primary screen, cell-based, HEK293, membrane potential dye. B-score at 10 µM. Short transient receptor potential channel 6 (Mus musculus), Q61143. HEK293-TRPC6 membrane potential dye fluorescence; stronger effect = higher value. 310,000 tested, 0.13% active;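 active = B-score of the integrated fluorescence ratio above library mean plus 3 SD, and starting fluorescence ratio within library mean plus 5 SD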;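 note: higher score means more depolarization so channel activation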
TRPC6 inhibitor: mouse TRPC6 channel inhibitors, primary screen, cell-based, HEK293, membrane potential dye. Short transient receptor potential channel 6 (Mus musculus), Q61143. ACh-evoked depolarization; stronger effect = lower value. B-score at 10 µM. 310,000 tested, 1.1% active. AID 2553, 2010;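 active = B-score under library mean minus 3 SD, initial fluorescence not abnormally high, positive integrated signal ratio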;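 note: B-score derived from integrated fluorescence ratio over the kinetic read; more negative B-score means stronger inhibition of depolarization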
TRPC4 PAM: positive allosteric modulators of TRPC4, primary screen, cell-based, mouse TRPC4beta, HEK293 mu-opioid, Fluo-4 calcium; Short transient receptor potential channel 4 (Mus musculus), Q9QUQ5; DAMGO EC20, Fluo-4 Ca2+ flux; stronger effect = higher value; B-score at 10 µM; 310,000 tested, 0.42% active; AID 2227, 2009;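 active = B-score of calcium response area above 5 SD of library B-scores, with initial fluorescence ratio within 5 SD of library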
Target sequence (Q9QUQ5 whole entry, looked up): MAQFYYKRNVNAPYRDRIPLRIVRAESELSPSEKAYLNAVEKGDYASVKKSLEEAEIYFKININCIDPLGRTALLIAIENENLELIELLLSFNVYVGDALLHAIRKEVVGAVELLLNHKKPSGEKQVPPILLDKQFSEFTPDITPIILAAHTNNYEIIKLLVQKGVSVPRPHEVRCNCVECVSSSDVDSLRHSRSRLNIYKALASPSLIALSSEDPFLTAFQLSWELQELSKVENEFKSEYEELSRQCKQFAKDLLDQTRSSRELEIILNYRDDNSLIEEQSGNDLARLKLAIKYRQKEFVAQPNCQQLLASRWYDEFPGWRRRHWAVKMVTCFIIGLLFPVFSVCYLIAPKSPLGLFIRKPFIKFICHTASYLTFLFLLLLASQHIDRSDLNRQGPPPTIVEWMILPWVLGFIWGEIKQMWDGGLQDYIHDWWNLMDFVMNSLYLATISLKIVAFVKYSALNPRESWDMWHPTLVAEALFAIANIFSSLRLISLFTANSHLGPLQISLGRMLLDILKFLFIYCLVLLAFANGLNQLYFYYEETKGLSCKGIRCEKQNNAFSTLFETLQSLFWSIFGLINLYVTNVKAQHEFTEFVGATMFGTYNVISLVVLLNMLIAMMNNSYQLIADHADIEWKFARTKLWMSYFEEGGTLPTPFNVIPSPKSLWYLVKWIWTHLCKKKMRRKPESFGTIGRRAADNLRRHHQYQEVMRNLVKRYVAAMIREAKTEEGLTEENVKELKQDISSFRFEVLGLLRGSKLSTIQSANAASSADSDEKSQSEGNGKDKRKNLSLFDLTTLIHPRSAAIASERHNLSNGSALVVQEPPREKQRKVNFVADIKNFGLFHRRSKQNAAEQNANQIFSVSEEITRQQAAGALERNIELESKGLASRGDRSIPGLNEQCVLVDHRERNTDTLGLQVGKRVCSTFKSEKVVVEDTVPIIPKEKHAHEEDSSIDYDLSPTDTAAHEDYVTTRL
TRPC4 inh: inhibitors of mouse TRPC4 channel, primary screen, Fluo4 calcium, HEK293 TRPC4beta/mu-opioid cells; DAMGO-evoked Fluo4 calcium flux; stronger effect = lower value; B-score at 10 µM; 300,000 tested, 0.39% active; Short transient receptor potential channel 4 (Mus musculus), Q9QUQ5;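 active = B-score over 3 SD under the library average, no early fluorescence shift, positive overall ratio signal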
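Signal: kinetic Fluo4 fluorescence imaging of calcium influx. Material: stable TRPC4beta/mu-opioid receptor HEK293 cells. Probe or stimulus: DAMGO in two steps, submaximal then maximal.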
TRPC4 act: activators of mouse TRPC4 channel, primary screen, Fluo4 calcium, HEK293 TRPC4beta/mu-opioid cells | Short transient receptor potential channel 4 (Mus musculus), Q9QUQ5 | Fluo4 calcium fluorescence; stronger effect = higher value | B-score at 10 µM | 310,000 tested, 0.49% active | AID 2237, 2010;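 active = B-score above 5 SD of library B-scores, and initial fluorescence ratio not above library mean plus 5 SD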;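 note: positive B-score marks a calcium rise read as TRPC4 activation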
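Incubation: 45 min room-temperature Fluo4 loading, 110 s read / System: HEK293 cells stably co-expressing mouse TRPC4beta and mu-opioid receptor / Signal: Fluo4 fluorescence, kinetic / Control set: buffer (low) and maximal DAMGO (high) / Measure: integrated baseline-normalised fluorescence ratio, converted to per-well B score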
Kir21 block: inhibitors of mouse Kir2.1 inward-rectifier potassium channel | HEK293-Kir2.1, FluxOR thallium flux fluorescence; stronger effect = lower value | B-score at 10 µM | Inward rectifier potassium channel 2 (Mus musculus), P35561 | AID 1672, 2009 | 310,000 tested, 0.85% active;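 active = fluorescence ratio B-score at or below minus 3 SD of library scores, with starting-brightness B-score within 2 SD, cut at about -4.2 in these data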;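 note: channel flux triggered by added potassium and thallium sulfate stimulus; B-score of peak minus minimum fluorescence over baseline after thallium stimulus; more negative B-score means stronger Kir2.1 block with less thallium influx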
Large screens that a line does not name were inactive.

Cc1nn(-c2nnc(NCc3ccccc3)nn2)c(C)c1Br	TRPC4 PAM 17
CCn1c(C2CC(=O)N(Cc3ccccc3)C2)nc2ccccc21 (configuration not stated)	TRPC4 PAM 16
Oc1ccccc1/C=N/NC(=S)NC1CC2CC1C1C=CCC21 (configuration not stated)	TRPC4 inh -8
COC(=O)C1=C(COc2ccccc2)NC(=O)NC1c1ccc(Br)cc1 (configuration not stated)	none
CCCNCC1C(Oc2ccc(Cl)cc2Cl)C(=O)N1c1cccc(C)c1C (configuration not stated)	none
CC(C)CCNC(=O)c1csc2c1CCCCC2	none
CCCCCCCCCCn1c2c(c(=N)c3c1CCC3)CCC2	TRPC6 inhibitor -5, TRPC4 act 52, Kir21 block -8.6
CCC(=O)OCC(=O)Nc1ccc([N+](=O)[O-])cc1OC	none
COC(=O)C1CC(Cl)CN1c1ncc(C(F)(F)F)cc1Cl (configuration not stated)	TRPC4 PAM 11
O=C(CN1CCN(S(=O)(=O)c2ccc(Br)cc2)CC1)N/N=C/c1ccncc1	TRPC4 PAM 15
Nc1c2c(nc3c1CCCC3)CCCC2 (tested in a mixture with another compound)	TRPC4 inh -6
Cc1ccc(NC(=S)NC(=O)c2sc3ccccc3c2Cl)c(C(=O)O)c1	TRPC4 inh -6
CC(C)(C)c1ccc(Oc2ccc(NC(=O)c3cccs3)cn2)cc1	none
NC(=O)C[C@H]1NC(=O)[C@H](CCC(=O)O)NC(=O)c2cc([N+](=O)[O-])cc(I)c2NCCC[C@@H](C(N)=O)NC1=O	none
CC1CN(C(=O)c2cc(-c3ccc(Cl)s3)nc3ccccc23)CC(C)O1 (configuration not stated)	none
COc1ccccc1CNC(=O)CC(C)C	none
CCc1cc(=O)oc2cc(C)cc(OCC(=O)NC(Cc3c[nH]c4ccc(O)cc34)C(=O)O)c12 (configuration not stated)	none
Cc1c(C(=O)N2CCC(Cc3ccccc3)CC2)cccc1[N+](=O)[O-]	none
CC(C)(C(N)=O)N1CCN(c2ncc(C(F)(F)F)cc2Cl)CC1	TRPC4 act 61
CC12CCC(C[N+](C)(C)C1)C2(C)C (configuration not stated)	none
C=CCn1c(SCc2n[nH]c(=S)n2-c2ccccc2)nnc1-c1ccccc1	TRPC4 PAM 11
CN1CCN(Cc2nc3c([nH]2)c(=O)[nH]c(=O)n3C)CC1	TRPC4 act 72
ClCc1nc2ccccc2n1Cc1ccccc1	none
Cc1ccc(OCCCCN(C)Cc2ccccc2)c(Br)c1	Kir21 block -12.5
NS(=O)(=O)c1ccc(NC(=S)N2CCC(O)CC2)cc1	none
CC1CN(c2nc(-c3ccc(Br)cc3)nnc2-c2ccccc2)CC(C)N1 (configuration not stated)	Kir21 block -9.3
COc1ccc(S(=O)(=O)NCc2cccnc2)cc1C(=O)Nc1ccccc1	none
COc1ccc(CNC(=O)c2cc(COc3c(F)cccc3F)on2)cc1OC	none
COc1ccccc1OCCn1ccnc1	none
O=C(NCCN1CCOCC1)c1cc2sccc2n1Cc1ccc(F)cc1	TRPC4 inh -7
O=C(O)CCC(=O)NN1C(=O)c2ccccc2NC1c1ccc(F)cc1 (configuration not stated)	TRPC4 PAM 11
Cc1ccc(-c2cc(C(=O)Nc3nccs3)c3ccccc3n2)o1	TRPC4 inh -7
Cc1ccc(S(=O)(=O)Nc2ccc(O)c3cccnc23)cc1	Kir21 block -4.5
CCOc1ccc(CCNC(=O)CCOc2cc(C)ccc2C)cc1OCC	Kir21 block -5.1
CCCc1noc2c1/C(=N\O)CC(CC(C)SCC)C2 (configuration not stated)	TRPC4 inh -6
CC(C)(c1ccccc1)c1ccc(OCC2CO2)cc1 (configuration not stated)	none
C/C(=N\NC(=S)Nc1ccccc1C)c1ccc(O)cc1	none
CCOc1ccccc1OCC(=O)Nc1cc(S(=O)(=O)N2CCCCC2)ccc1N1CCN(CC)CC1	TRPC4 act 89
